ChEMBL document CHEMBL4038311, “An Ursolic Acid Derived Small Molecule Triggers Cancer Cell Death through Hyperstimulation of Macropinocytosis” (J Med Chem, 2017)
Calls of active or inactive are those of the source. The calls are words filed in the database; no cut-off is given here.

What was measured:
SK-N-MC = assay: Anticancer activity against human SK-N-MC cells assessed as cell viability after 48 hrs by CCK8 assay; type: functional, cell-based
Summary of the method: (§1)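 Seeded at 1000 cells/well in DMEM with 10% FBS at 37 °C, 5% CO2, overnight pre-incubation. Serial dilutions from a 100 mM DMSO stock gave final 0–50 µM, with 48 h exposure. CCK-8 read at 450 nm. IC50 fitted against DMSO control, given with s.d., n = 3 independent experiments.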

HT-1080 = assay: Anticancer activity against human HT1080 cells assessed as cell viability at 20 uM after 48 hrs by CCK8 assay relative to control; type: functional; conditions: HT-1080, 48 h, read-out: Activity
Summary of the method: (§2)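 Cells (5000/well, pre-incubated overnight) exposed to 20 µM for 48 h. CCK-8 absorbance read at 450 nm. Viability given as percent of vehicle (DMSO) control, mean ± SD. Six parallel wells per condition, at least three independent repeats.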

MCF7 [1] = assay: Anticancer activity against human MCF7 cells assessed as cell viability at 20 uM after 48 hrs by CCK8 assay relative to control; type: functional; conditions: MCF7, 48 h, read-out: Activity; summary of the method: as §2
HeLa [2] = assay: Induction of autophagy in human HeLa cells assessed as cytosolic autophagosomes formation at 20 uM after 24 hrs by transmission electron microscopic analysis; type: functional, cell-based
Summary of the method: (§3)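 HeLa exposed to 20 µM for 24 h, then fixed, dehydrated and resin-embedded. Ultrathin sections on copper grids stained with uranyl acetate and lead citrate, then examined by TEM.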

HeLa [3] = assay: Induction of macropinocytosis in human HeLa cells assessed as colocalization of lucifer yellow and late endosomal marker Rab7 at 20 uM after 6 to 24 hrs by confocal microscopic analysis; type: functional, cell-based; conditions: TDE = time-dependent effect
Summary of the method: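 HeLa on poly-L-lysine coverslips given 0.1% DMSO or 20 µM for indicated times, then loaded with Lucifer yellow CH. Fixed in 4% PFA 30 min, permeabilized with 0.1% Triton X-100, blocked with 5% BSA. Anti-EEA1, -LAMP1 or -Rab7 applied overnight at 4 °C, Alexa488 secondary 1 h, DAPI counterstain. Confocal imaging.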

HeLa [4] = assay: Induction of macropinocytosis in human HeLa cells assessed as formation of lysosomal degradative compartments at 20 uM after 24 hrs by Lysotracker red staining-based confocal microscopic analysis; type: functional, cell-based
Summary of the method: (§4)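 HeLa given 20 µM for 24 h, then labelled live with 50 nM LysoTracker Red (30 min) or 200 nM MitoTracker Red CMXRos (1 h) in medium, after Lucifer yellow loading. Imaged live by confocal microscopy.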

HeLa [5] = assay: Induction of macropinocytosis in human HeLa cells assessed as lucifer yellow accumulation in phase-lucent vacuole at 20 uM after 24 hrs by confocal microscopic analysis; type: functional, cell-based
[6] = Cytotoxicity against HDF assessed as vacuole formation at 20 uM after 24 hrs by phase contrast microscopic analysis relative to control; type: cell-based; conditions: human
Summary of the method: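 C2C12 or HDF cells given 20 µM or 0.1% DMSO for 24 h, then imaged live by phase-contrast microscopy.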

HeLa [7] = assay: Induction of macropinocytosis in human HeLa cells assessed as formation of mitochondrial degradative compartments at 20 uM after 24 hrs by Mitotracker red staining-based confocal microscopic analysis; type: functional, cell-based; summary of the method: as §4
HeLa [8] = assay: Induction of methuosis in human HeLa cells assessed as increase in number of cells with macropinosomes at 20 uM preincubated cells with macropinocytosis inhibitor EIPA for 30 mins followed by compound addition measured up to 72 hrs; type: functional, cell-based
Summary of the method: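 HeLa pretreated 30 min with or without 50 µM EIPA, then given 20 µM or DMSO for 4, 8, 12, 18, 24, 36, 48, 60 and 72 h. Cells bearing macropinosomes scored manually from field images and expressed as percentage of cells.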

MCF7 [9] = assay: Anticancer activity against human MCF7 cells assessed as vacuole formation at 20 uM after 24 hrs by phase contrast microscopic analysis; type: functional, cell-based
HeLa [10] = assay: Induction of macropinocytosis-like cytosolic vacuolization in human HeLa cells at 20 uM after 24 hrs by transmission electron microscopic analysis; type: functional, cell-based; summary of the method: as §3
HepG2 = assay: Anticancer activity against human HepG2 cells assessed as vacuole formation at 20 uM after 24 hrs by phase contrast microscopic analysis; type: functional, cell-based
HeLa [11] = assay: Anticancer activity against human HeLa cells assessed as vacuole formation at 20 uM preincubated cells with Z-VAD-FMK for 1 hr followed by compound addition measured after 24 hrs by phase contrast microscopic analysis; type: functional, cell-based
Summary of the method: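 HeLa pretreated 1 h with or without z-VAD-FMK, then given 20 µM or DMSO. Phase-contrast images taken at 24 h.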

HeLa [12] = assay: Anticancer activity against human HeLa cells assessed as cell viability after 48 hrs by CCK8 assay; type: functional, cell-based; summary of the method: as §1
HeLa [13] = assay: Anticancer activity against human HeLa cells assessed as vacuole formation preincubated cells with 3-MA followed by compound addition measured after 24 hrs by phase contrast microscopic analysis; type: functional, cell-based
Summary of the method: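 HeLa cells pretreated 1 h with or without 3-MA before compound or DMSO. Phase-contrast images obtained after 24 h.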

HeLa [14] = assay: Anticancer activity against human HeLa cells assessed as cell viability at 20 uM after 24 to 72 hrs by CCK8 assay relative to control; type: functional; conditions: read-out: Activity
Summary of the method: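 HeLa cells seeded at 5000/well and pre-incubated overnight, then exposed to 20 µM. CCK-8 absorbance at 450 nm read at 24, 48 and 72 h, relative to DMSO-treated control. Six wells per condition, experiments repeated at least three times.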

HeLa [15] = assay: Anticancer activity against human HeLa cells assessed as vacuole formation at 20 uM after 12 hrs by phase contrast microscopic analysis; type: functional, cell-based
HeLa [16] = assay: Induction of methuosis in human HeLa cells assessed as increase in vacuole formation preincubated cells with dynamin inhibitor dynasore for 1 hr followed by compound addition measured after 24 hrs by phase contrast microscopic analysis; type: functional, cell-based
Summary of the method: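 HeLa cells grown in DMEM with 10% FBS, 100 U/ml penicillin and 100 µg/ml streptomycin at 37 °C, 5% CO2 humidified air. The inhibitor was added before compound exposure. Vacuolization was judged in live cells by phase-contrast microscopy.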

HeLa [17] = assay: Anticancer activity against human HeLa cells assessed as vacuole formation at 20 uM after 24 hrs by phase contrast microscopic analysis; type: functional, cell-based
HeLa [18] = assay: Induction of apoptosis in human HeLa cells assessed as pyknotic chromatin formation at 20 uM after 24 hrs by transmission electron microscopic analysis; type: functional, cell-based; summary of the method: as §3
HeLa [19] = assay: Induction of methuosis in human HeLa cells assessed as decrease in cell viability preincubated cells with vacuolar-type H+-ATPase inhibitor Baf-A1 for 1 hr followed by compound addition measured after 48 hrs by CCK8 assay; type: functional, cell-based
Summary of the method: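 HeLa incubated 1 h with 100 nM Baf-A1 before compound addition. Viability measured by CCK-8 at 450 nm against DMSO control.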

HeLa [20] = assay: Induction of autophagy in human HeLa cells assessed as conversion of LC3-1 to LC3-2 at 15 to 25 uM after 24 hrs by Western blot analysis; type: functional, cell-based
Summary of the method: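 HeLa given indicated concentrations or 0.1% DMSO for 24 h. RIPA lysates, BCA-normalized, SDS-PAGE and PVDF transfer. Probed with anti-LC3 (overnight, 4 °C) after 5% milk block, infrared detection, GAPDH for normalization.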

IC50 (SK-N-MC): 17.1 µM
IC50 (HeLa [12]): 15.1 µM
SMILES: C[C@H]1[C@H](C)CC[C@]2(C(=O)O)CC[C@]3(C)C(=CC[C@@H]4[C@@]5(C)Cc6cnn(-c7ccc(C#N)cc7)c6C(C)(C)[C@@H]5CC[C@]43C)[C@H]12
viability at 20 µM (HT-1080): 26.8%
viability at 20 µM (MCF7 [1]): 25.2%
Activity (HeLa [2]): inactive
Activity (HeLa [3]): Tde
Activity (HeLa [4]): Active
Activity (HeLa [5]): Active
Activity [6]: Toxic
Activity (HeLa [7]): Active
Activity (HeLa [8]): inactive
Activity (MCF7 [9]): Active
Activity (HeLa [10]): Active
Activity (HepG2): Active
Activity (HeLa [11]): Active
Activity (HeLa [13]): Active
viability at 20 µM (HeLa [14]): 74.2%
Activity (HeLa [15]): Active
Activity (HeLa [16]): inactive
Activity (HeLa [17]): Active
Activity (HeLa [18]): inactive
Activity (HeLa [19]): inactive
Activity (HeLa [20]): Active
